# In ChEMBL document CHEMBL2203250, “Synthesis and evaluation of 3-¹²³I-iodo-5-[2-(S)-3-pyrrolinylmethoxy]-pyridine (niodene) as a potential nicotinic α4β2 receptor imaging agent” (Bioorg Med Chem Lett, 2012):
# Calls of active or inactive are those of the source. The calls are words filed in the database; no cut-off is given here.
# Legend:
# [1] = target: T1, Neuronal acetylcholine receptor; alpha4/beta2 (Rattus norvegicus) (UniProt P09483+P12390); assay: Displacement of [18F]nifene from alpha4beta nAChR in Sprague-Dawley rat subiculum at 10 nM after 60 mins by autoradiographic analysis; assay type: protein-complex assay
# Outline: (§1)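 Rat brain slices were preincubated 10 min in Tris HCl buffer with salts, pH 7.4. […] Slices got two 1-min ice-cold Tris HCl washes and a cold water rinse, then overnight phosphor-screen exposure. Regional binding was read as DLU/mm² and expressed relative to cerebellum.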
# [2] = target: T1, Neuronal acetylcholine receptor; alpha4/beta2 (Rattus norvegicus); assay: Displacement of [18F]nifene from alpha4beta nAChR in Sprague-Dawley rat thalamus at 1 uM after 60 mins by autoradiographic analysis; assay type: protein-complex assay; outline: as §1
# [3] = target: T1, Neuronal acetylcholine receptor; alpha4/beta2 (Rattus norvegicus); assay: Ratio of nifene Ki to compound Ki for rat alpha4beta2 nAChR; assay type: protein-complex assay
# [4] = target: T1, Neuronal acetylcholine receptor; alpha4/beta2 (Rattus norvegicus); assay: Binding affinity to alpha4beta2 nAChR in Sprague-Dawley rat cerebellum at 0.1 Ci/umol after 60 mins by autoradiographic analysis; assay type: protein-complex assay; conditions: tested as the 123I-labelled form
# Outline: (§2)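 Frozen rat brain sections were thawed for about 15 min at ambient temperature. They were preincubated 10 min in 120 mM Tris HCl with 5 mM NaCl, 5 mM KCl, 2.5 mM CaCl2 and 1 mM MgCl2, pH 7.4, then incubated with 5 nM 123I-niodene at 37 °C for 60 min. […] Sections were washed in ice-cold buffer and exposed to phosphor screens for at least 16 h. Regional binding was read as DLU/mm²; n ≥5 sections, mean and SD.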
# [5] = target: T1, Neuronal acetylcholine receptor; alpha4/beta2 (Rattus norvegicus); assay: Binding affinity to alpha4beta2 nAChR in Sprague-Dawley rat thalamus at 0.1 Ci/umol after 60 mins by autoradiographic analysis; assay type: protein-complex assay; conditions: tested as the 123I-labelled form; outline: as §2
# [6] = target: T1, Neuronal acetylcholine receptor; alpha4/beta2 (Rattus norvegicus); assay: Displacement of [18F]nifene from alpha4beta nAChR in Sprague-Dawley rat frontal cortex at 10 nM after 60 mins by autoradiographic analysis; assay type: tissue-based; outline: as §1
# [7] = target: T1, Neuronal acetylcholine receptor; alpha4/beta2 (Rattus norvegicus); assay: Displacement of [18F]nifene from alpha4beta nAChR in Sprague-Dawley rat thalamus at 10 nM after 60 mins by autoradiographic analysis; assay type: protein-complex assay; outline: as §1
# [8] = target: T1, Neuronal acetylcholine receptor; alpha4/beta2 (Rattus norvegicus); assay: Displacement of [18F]nifene from alpha4beta nAChR in Sprague-Dawley rat striatum at 10 nM after 60 mins by autoradiographic analysis; assay type: protein-complex assay; outline: as §1
# [9] = target: T1, Neuronal acetylcholine receptor; alpha4/beta2 (Rattus norvegicus); assay: Binding affinity to alpha4beta2 nAChR in Sprague-Dawley rat cortex at 0.1 Ci/umol after 60 mins by autoradiographic analysis; conditions: tested as the 123I-labelled form; outline: as §2
# Nucleic Acid [10] = assay: Ratio of drug uptake in cortex to cerebellum in Sprague-Dawley rat brain at 0.1 Ci/umol after 60 mins by autoradiographic analysis; assay type: ADME, tissue-based; conditions: in vivo, 1 h
# Nucleic Acid [11] = assay: Ratio of drug uptake in thalamus to cerebellum in Sprague-Dawley rat brain at 0.1 Ci/umol after 60 mins by autoradiographic analysis; assay type: ADME, tissue-based; conditions: in vivo, 1 h
# [12] = target: Neuronal acetylcholine receptor; alpha4/beta2 (Rattus norvegicus, UniProt P09483+P12390); assay: Displacement of [3H]cytisine from alpha4beta2 nAChR in rat brain homogenate; assay type: tissue-based
# Outline: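 Male Sprague–Dawley rat cerebrum was homogenized, washed twice by centrifugation at 40,000g and resuspended. It was incubated with 1 nM 3H-cytisine and competitor (10^-10 to 10^-3 M) in 50 mM Tris, pH 7.0, with 120 mM NaCl, 5 mM KCl, 1 mM MgCl2 and 2.5 mM CaCl2, at 2 °C for 75 min. […] The assay was filtered, and filters were washed in cold buffer and scintillation-counted.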
# Nucleic Acid [13] = assay: Ratio of drug uptake in thalamus to cerebellum in Sprague-Dawley rat brain at 2 uCi/umol after 60 mins by autoradiographic analysis; assay type: ADME, tissue-based; conditions: in vivo, 1 h
# Neuronal acetylcholine receptor; alpha4/beta2, sequence (P09483 whole entry): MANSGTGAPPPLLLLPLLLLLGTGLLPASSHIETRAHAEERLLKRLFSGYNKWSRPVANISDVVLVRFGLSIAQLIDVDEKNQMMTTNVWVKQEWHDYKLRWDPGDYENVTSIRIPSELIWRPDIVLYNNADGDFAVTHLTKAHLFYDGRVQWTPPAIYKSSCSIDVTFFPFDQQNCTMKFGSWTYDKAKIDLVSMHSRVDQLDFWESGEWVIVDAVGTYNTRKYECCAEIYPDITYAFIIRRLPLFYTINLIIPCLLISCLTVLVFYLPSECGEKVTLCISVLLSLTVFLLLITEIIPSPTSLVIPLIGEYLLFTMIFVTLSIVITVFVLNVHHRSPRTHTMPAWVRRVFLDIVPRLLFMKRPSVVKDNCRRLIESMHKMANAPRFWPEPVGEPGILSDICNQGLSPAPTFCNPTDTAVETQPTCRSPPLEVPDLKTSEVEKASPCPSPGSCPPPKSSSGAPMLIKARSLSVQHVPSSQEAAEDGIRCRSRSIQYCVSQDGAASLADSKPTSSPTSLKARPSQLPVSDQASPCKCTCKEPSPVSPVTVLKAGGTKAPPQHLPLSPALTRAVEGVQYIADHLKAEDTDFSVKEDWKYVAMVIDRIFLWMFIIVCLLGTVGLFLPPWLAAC
# Neuronal acetylcholine receptor; alpha4/beta2, sequence (P12390 whole entry): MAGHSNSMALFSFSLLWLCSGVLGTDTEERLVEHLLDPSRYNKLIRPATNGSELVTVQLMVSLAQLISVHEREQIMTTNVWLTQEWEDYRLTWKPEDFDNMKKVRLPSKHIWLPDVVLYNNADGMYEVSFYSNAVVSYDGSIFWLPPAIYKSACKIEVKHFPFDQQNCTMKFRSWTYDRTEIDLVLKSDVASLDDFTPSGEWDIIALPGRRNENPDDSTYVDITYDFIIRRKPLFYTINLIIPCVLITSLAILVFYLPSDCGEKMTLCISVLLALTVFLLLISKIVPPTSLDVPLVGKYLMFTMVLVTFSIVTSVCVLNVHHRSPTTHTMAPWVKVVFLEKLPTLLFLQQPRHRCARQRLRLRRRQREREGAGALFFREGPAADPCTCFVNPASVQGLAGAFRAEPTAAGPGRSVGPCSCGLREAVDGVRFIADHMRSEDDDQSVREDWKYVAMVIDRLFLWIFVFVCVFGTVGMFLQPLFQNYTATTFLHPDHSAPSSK
smiles,measurement,setting,value
Ic1cncc(OC[C@@H]2C=CCN2)c1,Activity,[1],Active
same,Activity,[2],> 80%
same,Ratio Ki,[3],2
same,Activity,[4],inactive
same,Activity,[5],Active
same,Activity,[6],Active
same,Activity,[7],> 65%
same,Activity,[8],Active
same,Activity,[9],Active
[123I]c1cncc(OC[C@@H]2C=CCN2)c1,Ratio,Nucleic Acid [10],1.6
same,Ratio,Nucleic Acid [11],4
CN1CCC[C@H]1c1cccnc1,Activity,[1],Active
same,Activity,[6],Active
same,Activity,[7],24%
same,Activity,[8],Active
Fc1ncccc1OC[C@@H]1C=CCN1,Ki,[12],0.5 nM
[18F]c1ncccc1OC[C@@H]1C=CCN1,Ratio,Nucleic Acid [13],7.3
